From PubChem
SENP8 block-1: SENP8 (human) protease inhibition; Q96LD8; recombinant SENP8, Nedd8 substrate fluorescence; inhibition, % at 20 µM; hit rate 0.64% among 360,000; in the data active means inhibition mostly above about 40%, no sharp cut-off; inactive means mostly below about 27%
SENP6 inh: blocks the human protease SENP6; Q9GZR1; Recombinant SENP6 catalytic domain, aminoluciferin luminescence; inhibition, % at 10 µM; hit rate 1.8% among 330,000; AID 2599;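 active means inhibition above about 50% at the single tested dose, limit read from the data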;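 further: plate controls were DMSO wells with enzyme for no effect and DMSO wells lacking enzyme for full effect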
Apaf-1 inh: blocks human Apaf-1 apoptosome activity | O14727 | reconstituted apoptosome caspase-3 activity, DEVD-Rh110 fluorescence | inhibition, % at 20 µM | hit rate 0.71% among 330,000 | AID 489030; active means inhibition of at least 40% at 20 µM;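 further: plate controls were DMSO wells for no effect and DEVD-CHO caspase inhibitor wells for full effect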
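Assay system – apoptosome proteins · Medium – Hepes buffer, pH 7.5 · Also added – cytochrome c with DEVD-Rh110 · Timing – 30 min compound preincubation, 50 min activation, room temperature · Detection – Rh110 fluorescence, excitation 480 nm, emission 540 nm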
SENP8 block-2: blocks the human protease SENP8; Q96LD8; purified SENP8, Z-RLRGG-aminoluciferin cleavage, luminescence; inhibition, % at 10 µM; hit rate 1.2% among 330,000; in the data active means inhibition above about 50%
SENP7 block: SENP7 protease inhibition; AID 434973; hit rate 1.5% among 330,000; inhibition, % at 5 µM; recombinant SENP7, Z-RLRGG-aminoluciferin luminescence, 40 min;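 active means inhibition above about 50% at the single test dose, limit read from the data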;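 further: plate controls were DMSO with enzyme for no effect and no enzyme buffer wells for full effect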
Target sequence (Q9BQF6 706-1050 limits assumed): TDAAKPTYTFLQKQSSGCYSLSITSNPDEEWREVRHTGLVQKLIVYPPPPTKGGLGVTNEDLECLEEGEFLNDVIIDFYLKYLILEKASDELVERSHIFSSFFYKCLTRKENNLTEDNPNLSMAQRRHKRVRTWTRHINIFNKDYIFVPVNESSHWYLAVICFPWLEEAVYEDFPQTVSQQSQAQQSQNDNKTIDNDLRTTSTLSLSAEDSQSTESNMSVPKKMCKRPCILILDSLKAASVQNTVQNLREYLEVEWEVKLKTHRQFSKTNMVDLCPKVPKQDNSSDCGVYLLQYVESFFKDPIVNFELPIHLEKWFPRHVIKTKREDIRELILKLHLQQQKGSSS
UBC13 inh: inhibitors of human UBC13 polyubiquitin chain formation. P61088. TR-FRET. inhibition, % at 20 µM. hit rate 0.47% among 330,000. AID 485273; in the data active means inhibition above about 45%, passing the limit was not always enough; inconclusive means no clear call, values can overlap the other calls
Target sequence (P61088 whole entry, looked up): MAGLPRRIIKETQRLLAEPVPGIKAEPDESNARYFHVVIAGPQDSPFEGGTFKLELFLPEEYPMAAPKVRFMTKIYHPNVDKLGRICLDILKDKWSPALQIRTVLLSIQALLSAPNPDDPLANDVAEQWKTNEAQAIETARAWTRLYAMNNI
* hit, by the source's call; i = inactive; ? = inconclusive; nt = no result shown; ! = a repeat was not active. The list is not random: actives were taken first. Their share in the collection is about 3.1%.

SMILES | SENP8 block-1 | SENP6 inh | Apaf-1 inh | SENP8 block-2 | SENP7 block | UBC13 inh
CC(C)(C)c1ccc(C(=O)N2CCNCC2)cc1 | 7 | -16 | -2 | -4 | -5 | 10
CCCc1ccc(C(=O)NNc2ccccc2F)cc1 | 20 | 15 | -4 | -2 | -3 | 6
c1nc2ccc(Cc3ccc4nc[nH]c4c3)cc2[nH]1 | 16 | 9 | -17 | 3 | 1 | 7
O=C(N/N=C1\CCc2ccccc21)c1ccccc1O | -13 | 71* | -4 | 58* | 78* | 14
O=C(/C=C/c1c(Cl)cccc1Cl)Nc1ccncc1 | 8 | 60* | 5 | 43 | 53* | 6
CCC(=O)Nc1cccc(NC(=S)NC(=O)c2cc3ccccc3o2)c1 | 15 | 10 | -8 | -1 | 76* | -16
CC(/C=N/NC(=O)Cc1cc(=O)[nH][nH]1)=C\c1ccccc1 | 37 | 7 | 60* | 4 | 17 | -2
C#CCNC(=O)C[C@@H]1C[C@@]2(C(=O)OCC)CCCC=C2N(CCCCCCCC)C1=O | 23 | nt | nt | nt | nt | nt
NCCNC(=O)c1ncsc1-c1cccc(F)c1 | 9 | -4 | 2 | -4 | 4 | -17
CNC[C@H]1Oc2ccc(NC(=O)Nc3ccc(OC)cc3)cc2C(=O)N([C@@H](C)CO)C[C@H]1C | nt | -28 | 45* | -4 | 7 | 48*
O=C(COC(=O)c1ccc2c(c1[N+](=O)[O-])C(=O)c1ccccc1C2=O)NC1CC1 | 34* | 38 | 15 | 17 | 1 | -44
O=C(NC(=O)c1ccccc1O)c1ccc2c(c1)CCO2 | -33 | 65* | -2 | 51* | 42 | -2
CC(=O)OC[C@@H]1CN(Cc2ccccc2)C[C@H](n2cnc3c(N4CCN(c5ccccc5)CC4)ncnc32)O1 | 8 | nt | nt | nt | nt | nt
CC(C)(C)NC(=O)C(c1ccc(C(F)(F)F)cc1)n1c(=O)c(-c2cc3ccccc3[nH]2)nc2ccccc21 (stereo not drawn) | -398 | nt | nt | nt | nt | nt
COc1nccnc1NS(=O)(=O)c1ccc(NC(=S)NC(=O)c2ccc(F)cc2)cc1 | 22 | 86* | -3 | 78* | 69* | -6
NC(=O)c1ccsc1NC(=O)CCc1ccccc1 | 12 | 19 | 4 | -4 | 14 | -2
COC(=O)CCC(=O)OC1(C)C(=O)C2=CN(CCN3CCOCC3)C(c3ccc(OC)cc3)=CC2=C(Br)C1=O (stereo not drawn) | nt | 52* | 86* | 23 | 16 | -69
O=C(CNC(=O)c1cccnc1)N=Nc1c(O)[nH]c2c(Br)cc(Br)cc12 | 44* | 9 | 5 | -4 | 11 | -20
Cc1ccccc1C(=O)Nc1nnc(-c2ccco2)s1 | -197 | 54* | -1 | 44 | 73* | 4
COc1cccc(-c2nc(C(N)=O)c3[nH]c(=O)n(-c4cccc(Cl)c4)c3n2)c1OC | -80 | 8 | 29 | -2 | 5 | 50*
Nc1[nH]ncc1N=Nc1ccc(Cl)cc1 | 48* | -43 | 12 | -20 | -2 | 16
O=C(O)C1Nc2c(O)cc(Cl)c([N+](=O)[O-])c2C2C=CCC12 (stereo not drawn) | 46* | -34 | 29 | 8 | 9 | 38
O=c1[nH]nc2c3ccccc3occ1-2 | 22 | nt | nt | nt | nt | nt
CCCCN(CC)C(=O)c1cc2cc3ccc(OC)cc3nc2o1 | -304 | -25 | 22 | 4 | 22 | 10
O=C(COc1ccccc1F)N/N=C1\CCCc2ccccc21 | 12 | 57* | 7 | 37 | 39 | -2
SMILES | SENP8 block-1 | SENP6 inh | Apaf-1 inh | SENP8 block-2 | SENP7 block | UBC13 inh
CC(=O)NC(c1ccccc1)c1nc(-c2cc3ccccc3o2)cs1 (stereo not drawn) | 14 | nt | nt | nt | nt | nt
Cc1cc2c(cc1C)C(=O)C(Br)=C(N)C2=O | 79* | nt | nt | nt | nt | nt
Cc1ccc(S(=O)(=O)NC(=O)C2(C)CCN2C(=O)CC2CCCC2)cc1 (stereo not drawn) | 12 | nt | nt | nt | nt | nt
CC(OC(=O)c1cc(O)c2ccccc2c1O)C(=O)Nc1ccc(C(N)=O)cc1 (stereo not drawn) | -345 | 37 | 49* | 17 | 7 | -30
Cc1cccc(N2C(=O)c3ccc(C(=O)Nc4ccccn4)cc3C2=O)c1 | 11 | 6 | 6 | -10 | -18 | -4
O=C(Nc1cc2ccccc2oc1=O)c1ccccc1 | -36 | -9 | 1 | 94* | 98* | 5
Cc1ccc(S(=O)(=O)N2CCC(C(=O)OCC(=O)N(C)Cc3ccccc3)CC2)cc1C | 34 | -27 | 23 | -19 | -6 | -6
CCOC(=O)N1CCN(C(=O)Nc2ccc3nc(C)sc3c2)CC1 | -122 | -4 | -7 | -3 | -2 | -2
CCOC(=O)CN1C(=O)S/C(=C\c2ccc(-c3ccc(C(=O)O)c(Cl)c3)o2)C1=O | -258 | -1 | 2 | 7 | 1 | -3
CCN(CC)c1ccc(/C=C/c2nc3ccccc3s2)cc1 | nt | 86* | -305 | 94* | 95* | -8
COc1ccccc1NC(=O)c1c([N+](=O)[O-])cnn1C | 9 | 13 | -1 | 4 | -1 | -1
COc1ccc(O)c(N)c1 | nt | 41 | 76* | 21 | 11 | -25
CN1CCN(C(=O)CSc2cc(=O)n(C)c3ccccc23)CC1 | -12 | -6 | 0 | -9 | 4 | 2
CC(C)c1ccc(S(=O)(=O)/N=C2\C=C(NS(=O)(=O)c3ccccc3)C(=O)c3ccccc32)cc1 | 62* | nt | nt | nt | nt | nt
Cc1ccc(SCc2cc(-c3ccc(Cl)cc3)no2)cc1 | 17 | 7 | 78* | -3 | 1 | 3
CCCc1cc2c(=O)c(-c3ccc4c(c3)OCCO4)coc2cc1OC(=O)c1ccco1 | 11 | 6 | 24 | 8 | -1 | 1
O=C1C(Cl)=C(NS(=O)(=O)c2ccc([N+](=O)[O-])cc2)C(=O)c2ccccc21 | 53* | 12 | 31 | 11 | 16 | -70
COc1ccc2[nH]c3c4c(ccc3c2c1)C(=O)C=CC4=O | -279 | 11 | 45* | 6 | -7 | -67
CCCC(=O)Nc1nc2ccc(C(=O)OCC)cc2s1 | -4 | -1 | 6 | 1 | -7 | 6
O=C(Nc1cccc2nsnc12)c1cccs1 | -288 | 58*! | -1 | 16 | 50*! | 26
CC(C)c1ccc(/C=C/c2ccc(=O)n(C)n2)cc1 | -374 | 84* | 10 | 69* | 84* | 5
CC1CC(=O)N(c2ccc(NCCc3ccccc3)c([N+](=O)[O-])c2)C1=O (stereo not drawn) | 36 | -23 | -2 | -16 | 0 | -60
COc1cccc2cc(-c3ccccc3)c(=O)oc12 | -74 | 42 | -7 | 66* | 75* | 5
CC(C)Cc1csc(NC(=O)c2ccc(F)cc2)c1C(=O)O | -49 | 89* | 14 | 84* | 2 | 5
N#CC(=C1NC(=O)c2ccccc21)c1nc2ccccc2n1CCO | -60 | nt | nt | nt | nt | nt
CCC(C)N(C(=O)COC(=O)c1cc([N+](=O)[O-])ccc1N1CCOCC1)C1CCS(=O)(=O)C1 (stereo not drawn) | 19 | -1 | 78* | 1 | 1 | -13
Cc1nn(-c2ccccc2)c(Cl)c1/C=C1\SC(=S)N(CCCCCC(=O)O)C1=O | 54* | -12 | 17 | -23 | 6 | -9
Cc1ccc(N2CCN(C(C(=O)Nc3c(C)cccc3C)c3cc4ccccc4o3)CC2)cc1 (stereo not drawn) | 17 | nt | nt | nt | nt | nt
CC(C)NC(=O)C1(C)CSCC(=O)N1Cc1ccco1 (stereo not drawn) | 25 | nt | nt | nt | nt | nt
